# According to ChEMBL document CHEMBL1128437, “Derivatives of 17-phenyl-18,19,20-trinorprostaglandin F2 alpha isopropyl ester: potential antiglaucoma agents” (J Med Chem, 1995):
# Tests used:
# Felis catus [1] = species: Felis catus; test: The mean ocular irritation in the treated eyes. An arbitrary scale of from 0 to 3 was used, 0 indicates absence of irritation and 3 complete closure of the lids. The effect was tested in cats at a dose of 1.0 (ug/eye); format: functional
# Outline: (§1)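 Ocular irritation was scored in the treated eye of trained female cats, 2–3 kg. Drug was given as one topical 20 µL drop in 0.9% NaCl with 0.5% polysorbate 80. The contralateral eye got vehicle only.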
# Oryctolagus cuniculus [2] = species: Oryctolagus cuniculus; test: The maximal difference in conjunctival hyperemia between treated and control eyes. The effect was tested in rabbit at a dose of 0.5 (ug/eye)
# Felis catus [3] = species: Felis catus; test: The mean area between curves for pupil diameter between treated and control eyes. The effect was tested in cats at a dose of 1.0 (ug/eye); format: functional
# Outline: (§2)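 Trained female cats, 2–3 kg, were dosed unilaterally with one 20 µL topical drop of drug in 0.9% NaCl/0.5% polysorbate 80, with vehicle in the contralateral eye. Horizontal pupil diameter was measured with a millimetre ruler under constant 10 lux illumination before dosing and at 1, 3, 6 and 23 h. Reported as maximal treated–control difference or as area between curves, per animal.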
# Felis catus [4] = species: Felis catus; test: The maximal difference in Intraocular Pressure (IOP) between treated and control eyes. The effect was tested in cats at a dose of 1.0 (ug/eye); format: functional
# Outline: (§3)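 Domestic female cats, 2–3 kg, trained for IOP measurement. One eye received a topical drop (20 µL) of drug in 0.9% NaCl with 0.5% polysorbate 80; the other eye received vehicle. IOP was read by pneumatonometer under oxibuprocain local anaesthesia before dosing and at 1, 3, 6 and 23 h. The maximal treated-minus-control difference was taken. Area between curves is the treated-eye AUC minus control-eye AUC, per animal.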
# Felis catus [5] = species: Felis catus; test: The mean area between curves for Intraocular Pressure (IOP) measured in treated and control eyes. The effect was tested in cats at a dose of 1.0 (ug/eye); format: functional; outline: as §3
# Oryctolagus cuniculus [6] = species: Oryctolagus cuniculus; test: The mean area between curves for conjunctival hyperemia between treated and control eyes. The effect was tested in rabbit at a dose of 0.5 (ug/eye)
# Felis catus [7] = species: Felis catus; test: The maximal difference in […] pupil diameter between treated and control eyes. The effect was tested in cats at a dose of 1.0 (ug/eye); format: functional; outline: as §2
# Felis catus [8] = species: Felis catus; test: The maximal difference in […] pupil diameter between treated and control eyes. The effect was tested in cats at a dose of 3.0 (ug/eye); format: functional; outline: as §2
# Felis catus [9] = species: Felis catus; test: The mean ocular irritation in the treated eyes. An arbitrary scale of from 0 to 3 was used, 0 indicates absence of irritation and 3 complete closure of the lids. The effect was tested in cats at a dose of 3.0 (ug/eye); format: functional; outline: as §1
# Felis catus [10] = species: Felis catus; test: The mean area between curves for Intraocular Pressure (IOP) measured in treated and control eyes. The effect was tested in cats at a dose of 3.0 (ug/eye); format: functional; outline: as §3
# Felis catus [11] = species: Felis catus; test: The maximal difference in Intraocular Pressure (IOP) between treated and control eyes. The effect was tested in cats at a dose of 3.0 (ug/eye); format: functional; outline: as §3
# Felis catus [12] = species: Felis catus; test: The mean area between curves for pupil diameter between treated and control eyes. The effect was tested in cats at a dose of 3.0 (ug/eye); format: functional; outline: as §2
# Monkey [13] = test: The maximal difference in Intraocular Pressure (IOP) measured in treated and control eyes. The effect was tested in monkey at a dose of 3.0 (ug/eye); format: functional, Cercopithecidae
# Outline: (§4)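 Cynomolgus monkeys trained for IOP measurement were sedated with ketamine (2–3 mg/kg) for transport and seated in restraint chairs under oxibuprocain local anaesthesia. One eye received a 10 µL drop of drug in 0.9% NaCl/0.5% polysorbate 80; the fellow eye received vehicle. IOP was read by pneumatonometer calibrated for monkey eyes before dosing and at 1, 2, 4 and 6 h. Matched-pair t test, n = 6.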
# Monkey [14] = test: The mean area between curves for Intraocular Pressure (IOP) measured in treated and control eyes. The effect was tested in monkey at a dose of 3.0 (ug/eye); format: functional, Cercopithecidae; outline: as §4
SMILES,Irritation (Felis catus [1]),Hmax (Oryctolagus cuniculus [2]),P ABC (Felis catus [3]),Imax (Felis catus [4]),I ABC (Felis catus [5]),H ABC (Oryctolagus cuniculus [6]),Pmax (Felis catus [7]),Pmax (Felis catus [8]),Irritation (Felis catus [9]),I ABC (Felis catus [10]),Imax (Felis catus [11]),P ABC (Felis catus [12]),Imax (Monkey [13]),I ABC (Monkey [14])
CC(C)OC(=O)CCC/C=C\C[C@@H]1[C@@H](/C=C/[C@@H](O)CCc2cccc(-c3ccsc3)c2)[C@H](O)C[C@@H]1O,0.1 arbitrary units,<1.3,-1.7,-1.1 mmHg,-21,<2.9,< -1 mm,,,,,,,
CC(C)OC(=O)CCC/C=C\C[C@@H]1[C@@H](/C=C/[C@H](O)CCc2ccc(-c3cccs3)cc2)[C@H](O)C[C@@H]1O,,0.3,,,,0.3,,0 mm,0.2 arbitrary units,4.2,-1.3 mmHg,0,,
CC(C)OC(=O)CCC/C=C\C[C@@H]1[C@@H](/C=C/[C@H](O)CCc2cccc(-c3cccs3)c2)[C@H](O)C[C@@H]1O,0.3 arbitrary units,0.2,<-12.4,<2.2 mmHg,12.8,0.1,< -1.3 mm,,,,,,,
CC(C)OC(=O)CCC/C=C\C[C@@H]1[C@@H](/C=C/[C@@H](O)CCc2ccc(-c3ccoc3)cc2)[C@H](O)C[C@@H]1O,,0.2,,,,0.3,,,,,,,,
CC(C)OC(=O)CCC/C=C\C[C@@H]1[C@@H](/C=C/[C@H](O)CCc2ccccc2)[C@H](O)C[C@@H]1O,0 arbitrary units,<1.7,<-50.5,-0.5 mmHg,0.3,,< -5.7 mm,,,,,,,
CC(C)OC(=O)CCC/C=C\C[C@@H]1[C@@H](/C=C/[C@@H](O)CCc2cccc(-c3ccoc3)c2)[C@H](O)C[C@@H]1O,,<0.5,,,,1.3,,-1.3 mm,0.5 arbitrary units,-24.4,-3 mmHg,<-9.3,,
CC(C)OC(=O)CCC/C=C\C[C@@H]1[C@@H](/C=C/[C@@H](O)CCc2ccc(-c3cccs3)cc2)[C@H](O)C[C@@H]1O,0.4 arbitrary units,0.3,-2.2,<-4.2 mmHg,-84,0,< -0.9 mm,,,,,,<1.5 mmHg,6.5
Cc1cccc(CC[C@@H](O)/C=C/[C@@H]2[C@@H](C/C=C\CCCC(=O)OC(C)C)[C@@H](O)C[C@H]2O)c1,0.1 arbitrary units,0.2,<-13.3,-0.3 mmHg,-1.8,-0.1,< -1.5 mm,,,,,,,
CC(=O)c1ccc(CC[C@@H](O)/C=C/[C@@H]2[C@@H](C/C=C\CCCC(=O)OC(C)C)[C@@H](O)C[C@H]2O)cc1,0 arbitrary units,-0.2,0.2,-1.8 mmHg,-17.9,-0.3,-0.2 mm,,,,,,,
CC(C)OC(=O)CCC/C=C\C[C@@H]1[C@@H](/C=C/[C@H](O)CCc2cccc(-c3ccsc3)c2)[C@H](O)C[C@@H]1O,0.1 arbitrary units,-0.3,<-14,1.7 mmHg,16,-0.8,< -1 mm,,,,,,,
CC(=O)c1cccc(CC[C@@H](O)/C=C/[C@@H]2[C@@H](C/C=C\CCCC(=O)OC(C)C)[C@@H](O)C[C@H]2O)c1,0.3 arbitrary units,-0.3,1.2,-4 mmHg,-43.3,-0.7,0.6 mm,< -0.7 mm,0.1 arbitrary units,-23.8,<-2.6 mmHg,-1.4,,
CC(=O)c1ccc(CC[C@H](O)/C=C/[C@@H]2[C@@H](C/C=C\CCCC(=O)OC(C)C)[C@@H](O)C[C@H]2O)cc1,0 arbitrary units,-0.2,1.4,-0.3 mmHg,-4.3,-0.5,0.2 mm,,,,,,<-2.3 mmHg,<-10
CC(C)OC(=O)CCC/C=C\C[C@@H]1[C@@H](/C=C/[C@H](O)CCc2cccc(-c3ccoc3)c2)[C@H](O)C[C@@H]1O,,<0.5,,,,<1.6,,-1.3 mm,0 arbitrary units,-16.3,-3 mmHg,-13,,
CC(=O)c1cccc(CC[C@H](O)/C=C/[C@@H]2[C@@H](C/C=C\CCCC(=O)OC(C)C)[C@@H](O)C[C@H]2O)c1,1.3 arbitrary units,-0.1,<-30,0.7 mmHg,7.1,0,< -1.8 mm,,,,,,<-2.8 mmHg,<-12.3
CC(C)OC(=O)CCC/C=C\C[C@@H]1[C@@H](/C=C/[C@H](O)CCc2ccc(-c3ccsc3)cc2)[C@H](O)C[C@@H]1O,0 arbitrary units,-0.2,-1.8,-0.3 mmHg,-3.1,-0.1,< -0.7 mm,,,,,,,
CC(C)OC(=O)CCC/C=C\C[C@@H]1[C@@H](/C=C/[C@H](O)CCc2ccc(-c3ccco3)cc2)[C@H](O)C[C@@H]1O,,<0.5,,,,<1,,< -1.5 mm,0.2 arbitrary units,-25.8,2.5 mmHg,<-10.6,,
CC(C)OC(=O)CCC/C=C\C[C@@H]1[C@@H](/C=C/[C@H](O)CCc2cccc(-c3ccco3)c2)[C@H](O)C[C@@H]1O,,0.3,,,,0.4,,-0.3 mm,0.4 arbitrary units,-8,-1.2 mmHg,-5.7,,
CC(C)OC(=O)CCC/C=C\C[C@@H]1[C@@H](/C=C/[C@H](O)CCc2ccc(-c3ccoc3)cc2)[C@H](O)C[C@@H]1O,,-0.3,,,,-0.7,,,,,,,,
CC(C)OC(=O)CCC/C=C\C[C@@H]1[C@@H](/C=C/[C@H](O)CCc2cccc(-c3ccccc3)c2)[C@H](O)C[C@@H]1O,0 arbitrary units,<0.7,6.5,<-1.5 mmHg,-23.5,<2.2,0.5 mm,,,,,,,
Cc1ccc(CC[C@@H](O)/C=C/[C@@H]2[C@@H](C/C=C\CCCC(=O)OC(C)C)[C@@H](O)C[C@H]2O)cc1,,0.2,,,,-0.2,,-0.2 mm,0 arbitrary units,-10.8,-1.8 mmHg,-0.2,,
CC(C)OC(=O)CCC/C=C\C[C@@H]1[C@@H](/C=C/[C@@H](O)CCc2cccc(-c3cccs3)c2)[C@H](O)C[C@@H]1O,0.1 arbitrary units,<0.9,-9.2,<-3 mmHg,<-40,<2.6,< -1.5 mm,< -3.5 mm,0.3 arbitrary units,-10.3,-1.2 mmHg,<-28,,
CC(C)OC(=O)CCC/C=C\C[C@@H]1[C@@H](/C=C/[C@@H](O)CCc2cccc(-c3ccccc3)c2)[C@H](O)C[C@@H]1O,0.1 arbitrary units,<0.9,2.3,<-4 mmHg,<-30,<1.9,-0.3 mm,,,,,,,
CC(C)OC(=O)CCC/C=C\C[C@@H]1[C@@H](/C=C/[C@@H](O)CCc2cccc(-c3ccco3)c2)[C@H](O)C[C@@H]1O,,<0.3,,,,0.3,,-0.3 mm,0.1 arbitrary units,9.8,0.8 mmHg,-2.5,,
